In ChEMBL document CHEMBL2034865, “Cytotoxic alkaloids from Fusarium incarnatum associated with the mangrove tree Aegiceras corniculatum” (2012):

Experiments:
Format in all cases: functional
K562 = assay: Antiproliferative activity against human K562 cells
Outline: (§1)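 HUVEC and K562 (DSM ACC 10) cells were exposed to compounds and growth was scored against untreated controls. The readout is GI50, the concentration that cuts growth of treated cells to half that of untreated cells.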

HUVEC = assay: Antiproliferative activity against HUVEC cells; conditions: Homo sapiens; outline: as §1
HeLa = assay: Cytotoxicity against human HeLa cells
Outline: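 HeLa cervix carcinoma cells (DSM ACC 57) were treated with compounds. The readout is CC50, the concentration that kills 50% of treated cells.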

GI50 (K562)	SMILES	GI50 (HUVEC)	CC50 (HeLa)
37.6 µM	CC1=CC(=O)/C(=C(\C)NCCc2ccc(O)cc2)C(=O)O1 [FUSAMINE]	37.3 µM	23.3 µM
9 µM	CC1=CC(=O)/C(=C(\C)N)C(=O)O1	68.2 µM	104 µM
0.17 µM	Cc1ccc(NC(=O)c2ccc(CN3CCN(C)CC3)cc2)cc1Nc1nccc(-c2cccnc2)n1 [IMATINIB]	18.5 µM	65.8 µM
33.3 µM	CC(=O)N1CCc2c([nH]c3ccccc23)C1	41.1 µM	23.8 µM
> 300 µM	C/C=C(\C)C(=O)NCC(C)C	> 300 µM	> 300 µM

SMILES	GI50 (K562)	GI50 (HUVEC)	CC50 (HeLa)
O=C(CO)c1cccn1CCc1ccc(O)cc1 [FUSARINE]	> 200 µM	> 200 µM	> 200 µM
